Calls of active or inactive are those of the source. The rule behind the calls is not given here.
What was measured:
[1] = biological target: T1, Transient receptor potential cation channel subfamily M member 8 (Rattus norvegicus, UniProt Q8R455); assay: Antagonist activity at recombinant rat TRPM8 expressed in HEK293 cells assessed as inhibition of icilin-induced intracellular calcium accumulation preincubated for 5 mins followed by icilin addition by Fluo-4-AM probe-based spectrofluorimetric assay; type: cell-based
Outline: (§1)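 HEK-293 cells stably expressing the listed TRP channel (human TRPV1; rat TRPM8, TRPA1, TRPV2, TRPV3 or TRPV4) were Fluo-4-AM loaded (4 µM, 1 h, 25 °C) and suspended in Tyrode's buffer pH 7.4. Compound was added 5 min before agonist: icilin 0.25 µM (TRPM8), capsaicin 0.1 µM (TRPV1), AITC 100 µM (TRPA1), LPC 3 µM (TRPV2), thymol 100 µM (TRPV3), 4α-PDD 1 µM (TRPV4). Agonist alone was taken as 100%. IC50 from sigmoidal fit, at least triplicate.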

[2] = biological target: T1, Transient receptor potential cation channel subfamily M member 8; assay: Agonist activity at recombinant rat TRPM8 expressed in HEK293 cells assessed as increase in intracellular calcium accumulation by Fluo-4-AM probe-based spectrofluorimetric assay; type: cell-based; settings: hek293
Outline: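 HEK-293 cells stably expressing rat TRPM8 were loaded with Fluo-4-AM (4 µM, 0.02% Pluronic F-127) for 1 h at 25 °C in serum-free EMEM. They were then washed and suspended in Tyrode's buffer pH 7.4 in a stirred cuvette. [Ca2+]i fluorescence (ex 488/em 516 nm) was read before and after compound addition. Wild-type HEK-293 response was subtracted. Efficacy is expressed versus 4 µM ionomycin; EC50 comes from a sigmoidal fit.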

[3] = biological target: Transient receptor potential cation channel subfamily V member 1 (Homo sapiens, UniProt Q8NER1); assay: Antagonist activity at recombinant human TRPV1 expressed in HEK293 cells assessed as inhibition of capsaicin-induced intracellular calcium accumulation preincubated for 5 mins followed by capsaicin addition by Fluo-4-AM probe-based spectrofluorimetric assay; type: cell-based; outline: as §1
[4] = biological target: Transient receptor potential cation channel subfamily A member 1 (Rattus norvegicus) (UniProt Q6RI86); assay: Antagonist activity at recombinant rat TRPA1 expressed in HEK293 cells assessed as inhibition of AITC-induced intracellular calcium accumulation up to 10 uM preincubated for 5 mins followed by AITC addition by Fluo-4-AM probe-based spectrofluorimetric assay; type: cell-based; outline: as §1
[5] = biological target: T2, Transient receptor potential cation channel subfamily V member 2 (Rattus norvegicus) (UniProt Q9WUD2); assay: Antagonist activity at recombinant rat TRPV2 expressed in HEK293 cells assessed as inhibition of LPC-induced intracellular calcium accumulation up to 10 uM preincubated for 5 mins followed by LPC addition by Fluo-4-AM probe-based spectrofluorimetric assay; type: cell-based; outline: as §1
T2 sequence (whole entry): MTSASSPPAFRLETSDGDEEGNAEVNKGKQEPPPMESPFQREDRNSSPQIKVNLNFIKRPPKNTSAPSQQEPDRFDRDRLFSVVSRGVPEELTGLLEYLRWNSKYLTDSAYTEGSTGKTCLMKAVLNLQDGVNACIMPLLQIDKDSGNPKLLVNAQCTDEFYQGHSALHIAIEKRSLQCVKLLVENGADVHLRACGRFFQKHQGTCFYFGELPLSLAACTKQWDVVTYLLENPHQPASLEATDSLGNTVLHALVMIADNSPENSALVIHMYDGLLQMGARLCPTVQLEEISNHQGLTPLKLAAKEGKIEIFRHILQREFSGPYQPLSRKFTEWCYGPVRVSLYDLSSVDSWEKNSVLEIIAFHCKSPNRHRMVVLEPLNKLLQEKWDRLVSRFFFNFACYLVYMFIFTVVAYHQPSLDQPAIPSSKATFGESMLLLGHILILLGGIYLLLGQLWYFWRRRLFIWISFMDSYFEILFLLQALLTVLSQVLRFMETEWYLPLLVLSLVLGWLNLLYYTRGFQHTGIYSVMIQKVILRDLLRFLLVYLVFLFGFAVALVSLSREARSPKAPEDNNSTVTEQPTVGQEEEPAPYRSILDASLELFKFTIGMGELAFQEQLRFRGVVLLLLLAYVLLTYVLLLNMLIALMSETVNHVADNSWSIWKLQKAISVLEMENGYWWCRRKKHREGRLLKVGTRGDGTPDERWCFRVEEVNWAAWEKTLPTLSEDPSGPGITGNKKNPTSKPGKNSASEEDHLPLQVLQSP

[6] = biological target: Transient receptor potential cation channel subfamily V member 4 (Rattus norvegicus) (UniProt Q9ERZ8); assay: Antagonist activity at recombinant rat TRPV4 expressed in HEK293 cells assessed as inhibition of 4alphaPDD-induced intracellular calcium accumulation up to 10 uM preincubated for 5 mins followed by 4alphaPDD addition by Fluo-4-AM probe-based spectrofluorimetric assay; type: cell-based; outline: as §1
[7] = in vitro; settings: C57BL/6, mouse, liver microsomes
[8] = test system: LNCaP; assay: Cytotoxicity against human LNCAP cells assessed as reduction in cell viability by measuring fluorescence gated cells at 10 uM after 72 hrs by CBNF assay (reference value: 83.3%); type: functional
[9] = test system: CWR22R; assay: Cytotoxicity against human 22Rv1 cells assessed as reduction in cell viability by measuring fluorescence gated cells at 10 uM after 72 hrs by CBNF assay (reference value: 81.3%); type: functional
[10] = Cytotoxicity against human PNT1A cells assessed as reduction in cell viability by measuring fluorescence gated cells at 10 uM after 72 hrs by CBNF assay (reference value: 94.1%); type: cell-based; settings: read-out: Activity

Sequence of Transient receptor potential cation channel subfamily V member 4 (Rattus norvegicus) (Q9ERZ8 whole entry): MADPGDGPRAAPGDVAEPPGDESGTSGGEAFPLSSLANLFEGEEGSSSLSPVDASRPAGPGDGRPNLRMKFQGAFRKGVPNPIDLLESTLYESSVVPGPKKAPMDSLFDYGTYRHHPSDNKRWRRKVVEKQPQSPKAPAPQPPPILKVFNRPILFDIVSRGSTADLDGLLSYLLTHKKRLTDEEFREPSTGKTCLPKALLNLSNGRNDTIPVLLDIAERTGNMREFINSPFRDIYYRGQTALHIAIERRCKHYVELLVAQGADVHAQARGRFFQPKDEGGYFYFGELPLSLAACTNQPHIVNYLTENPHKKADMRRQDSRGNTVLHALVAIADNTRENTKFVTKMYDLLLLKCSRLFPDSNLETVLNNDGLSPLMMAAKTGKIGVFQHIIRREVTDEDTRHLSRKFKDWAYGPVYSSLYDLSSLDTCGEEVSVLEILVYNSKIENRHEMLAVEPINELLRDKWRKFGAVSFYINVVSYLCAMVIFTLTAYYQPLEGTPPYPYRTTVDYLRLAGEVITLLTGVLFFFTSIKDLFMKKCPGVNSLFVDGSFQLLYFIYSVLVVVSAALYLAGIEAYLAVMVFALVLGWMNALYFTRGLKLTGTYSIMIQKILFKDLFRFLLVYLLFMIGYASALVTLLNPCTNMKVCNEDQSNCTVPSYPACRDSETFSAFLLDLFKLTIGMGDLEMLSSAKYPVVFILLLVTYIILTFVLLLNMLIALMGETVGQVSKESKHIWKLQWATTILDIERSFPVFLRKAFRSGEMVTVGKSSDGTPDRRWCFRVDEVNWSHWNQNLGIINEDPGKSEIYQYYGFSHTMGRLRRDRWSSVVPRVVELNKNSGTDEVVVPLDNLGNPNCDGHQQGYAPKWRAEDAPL
T1 sequence (Q8R455 whole entry): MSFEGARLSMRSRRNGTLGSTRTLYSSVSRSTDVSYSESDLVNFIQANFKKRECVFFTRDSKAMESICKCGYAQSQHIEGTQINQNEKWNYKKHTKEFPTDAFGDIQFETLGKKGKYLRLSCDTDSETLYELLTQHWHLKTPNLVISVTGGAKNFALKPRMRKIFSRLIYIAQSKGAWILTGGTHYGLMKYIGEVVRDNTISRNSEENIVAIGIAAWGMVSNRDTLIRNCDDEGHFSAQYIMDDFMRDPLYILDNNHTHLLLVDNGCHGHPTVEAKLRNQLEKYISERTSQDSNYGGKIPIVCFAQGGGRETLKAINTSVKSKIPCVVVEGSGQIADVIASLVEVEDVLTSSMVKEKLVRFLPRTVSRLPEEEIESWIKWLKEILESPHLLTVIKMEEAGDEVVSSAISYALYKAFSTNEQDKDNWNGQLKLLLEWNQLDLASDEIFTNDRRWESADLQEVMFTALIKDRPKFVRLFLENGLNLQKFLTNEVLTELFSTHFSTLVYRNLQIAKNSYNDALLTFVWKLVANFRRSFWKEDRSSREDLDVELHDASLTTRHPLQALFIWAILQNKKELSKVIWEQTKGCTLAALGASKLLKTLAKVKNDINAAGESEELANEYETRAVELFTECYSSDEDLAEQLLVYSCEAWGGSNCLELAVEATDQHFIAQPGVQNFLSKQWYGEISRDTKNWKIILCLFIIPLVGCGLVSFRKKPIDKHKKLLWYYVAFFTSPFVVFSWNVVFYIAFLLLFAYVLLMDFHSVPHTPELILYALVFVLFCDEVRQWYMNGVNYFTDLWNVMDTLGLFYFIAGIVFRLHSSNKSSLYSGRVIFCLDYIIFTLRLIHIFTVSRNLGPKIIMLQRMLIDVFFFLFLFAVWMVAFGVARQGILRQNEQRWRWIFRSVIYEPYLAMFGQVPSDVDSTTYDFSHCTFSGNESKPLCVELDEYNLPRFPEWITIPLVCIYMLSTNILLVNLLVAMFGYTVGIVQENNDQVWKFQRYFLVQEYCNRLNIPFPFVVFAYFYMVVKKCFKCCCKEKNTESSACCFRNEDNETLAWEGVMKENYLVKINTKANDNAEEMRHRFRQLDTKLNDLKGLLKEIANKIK
Sequence of Transient receptor potential cation channel subfamily V member 1 (Q8NER1 whole entry): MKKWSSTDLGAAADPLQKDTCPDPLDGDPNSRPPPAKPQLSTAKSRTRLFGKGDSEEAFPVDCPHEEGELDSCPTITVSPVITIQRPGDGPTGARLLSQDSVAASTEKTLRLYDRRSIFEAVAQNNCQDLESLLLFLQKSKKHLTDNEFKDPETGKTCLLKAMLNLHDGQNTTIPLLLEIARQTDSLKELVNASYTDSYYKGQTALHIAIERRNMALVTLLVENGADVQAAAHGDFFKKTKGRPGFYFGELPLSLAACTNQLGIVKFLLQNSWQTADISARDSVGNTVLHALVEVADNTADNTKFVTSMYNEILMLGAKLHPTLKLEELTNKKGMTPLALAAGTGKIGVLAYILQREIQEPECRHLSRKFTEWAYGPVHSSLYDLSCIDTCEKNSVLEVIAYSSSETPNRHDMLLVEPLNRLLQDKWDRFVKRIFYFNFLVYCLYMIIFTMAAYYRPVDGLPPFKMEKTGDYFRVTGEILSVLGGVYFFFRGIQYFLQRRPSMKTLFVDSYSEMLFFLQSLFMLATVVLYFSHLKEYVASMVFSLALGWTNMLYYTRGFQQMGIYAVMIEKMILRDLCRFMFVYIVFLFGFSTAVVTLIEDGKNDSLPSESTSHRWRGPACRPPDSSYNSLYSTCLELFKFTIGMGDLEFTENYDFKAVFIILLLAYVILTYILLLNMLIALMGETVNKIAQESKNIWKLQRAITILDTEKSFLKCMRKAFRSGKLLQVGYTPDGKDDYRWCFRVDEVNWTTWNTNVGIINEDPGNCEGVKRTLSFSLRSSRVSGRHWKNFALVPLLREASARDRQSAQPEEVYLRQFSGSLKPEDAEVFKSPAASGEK
Sequence of Transient receptor potential cation channel subfamily A member 1 (Rattus norvegicus) (Q6RI86 whole entry): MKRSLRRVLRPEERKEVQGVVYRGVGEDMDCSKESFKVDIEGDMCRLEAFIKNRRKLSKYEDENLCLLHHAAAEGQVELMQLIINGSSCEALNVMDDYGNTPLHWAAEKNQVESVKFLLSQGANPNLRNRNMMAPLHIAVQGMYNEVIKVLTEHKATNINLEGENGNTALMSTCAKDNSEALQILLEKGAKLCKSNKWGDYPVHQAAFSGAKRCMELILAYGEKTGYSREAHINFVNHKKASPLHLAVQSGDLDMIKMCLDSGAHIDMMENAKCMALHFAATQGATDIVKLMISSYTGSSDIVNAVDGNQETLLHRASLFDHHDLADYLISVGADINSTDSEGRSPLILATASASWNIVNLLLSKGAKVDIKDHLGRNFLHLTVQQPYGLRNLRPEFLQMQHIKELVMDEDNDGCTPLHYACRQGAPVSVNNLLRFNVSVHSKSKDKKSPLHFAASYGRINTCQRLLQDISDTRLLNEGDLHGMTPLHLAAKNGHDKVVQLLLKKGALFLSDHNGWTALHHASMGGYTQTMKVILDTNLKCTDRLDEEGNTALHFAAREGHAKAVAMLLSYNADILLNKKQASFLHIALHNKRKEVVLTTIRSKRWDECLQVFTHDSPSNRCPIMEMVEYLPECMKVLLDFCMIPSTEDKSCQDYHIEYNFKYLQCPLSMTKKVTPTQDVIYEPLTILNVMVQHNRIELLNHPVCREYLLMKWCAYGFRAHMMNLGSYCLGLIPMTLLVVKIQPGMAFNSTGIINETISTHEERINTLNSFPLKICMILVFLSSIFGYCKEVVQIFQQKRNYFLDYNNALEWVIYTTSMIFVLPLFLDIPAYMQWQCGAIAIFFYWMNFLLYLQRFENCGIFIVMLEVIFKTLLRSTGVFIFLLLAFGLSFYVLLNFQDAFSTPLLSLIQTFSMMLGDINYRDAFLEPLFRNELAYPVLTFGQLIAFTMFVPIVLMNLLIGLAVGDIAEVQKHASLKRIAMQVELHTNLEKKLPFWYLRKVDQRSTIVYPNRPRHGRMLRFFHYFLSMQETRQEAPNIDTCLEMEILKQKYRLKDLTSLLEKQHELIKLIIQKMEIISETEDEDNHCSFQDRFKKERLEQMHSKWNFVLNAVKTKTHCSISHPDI

| IC50 [1] [µM] | EC50 [2] | IC50 [3] [µM] | inhibition [4] | inhibition [5] | inhibition [6] | CLint scaled at 1 h, 3 µM [7] [mL/min/kg] | SMILES | Activity [8] [%] | Activity [9] [%] | viability at 72 h, 10 µM [10] [%] |
| --- | --- | --- | --- | --- | --- | --- | --- | --- | --- | --- |
| 0.62 | Not Active | 68.9 | inactive | inactive | inactive | 15.6 | COc1cc(/C=C2\NC(=O)[C@@H]3Cc4c(OC)c(C)c(OC)c(OC)c4[C@@H](c4ccccc4)N3C2=O)c(OC)c(C)c1OC |  |  |  |
| 0.5 | Not Active | 53 | inactive | inactive | inactive |  | COc1cc2c(cc1OC)[C@H](c1ccccc1)N(C(=O)N1CCc3cc(OC)c(OC)cc3[C@@H]1c1ccccc1)CC2 (racemic) |  |  |  |
| 0.072 | Not Active | 68.5 | inactive | inactive | inactive | 75.2 | COc1cc2c(cc1OC)[C@H](c1ccc(F)cc1)N(C(=O)N1CCc3cc(OC)c(OC)cc3[C@@H]1c1ccc(F)cc1)CC2 (racemic) | 54.4 | 82.2 | 92.7 |
| 0.43 | Not Active | 49.7 | inactive | inactive | inactive |  | COc1cc2c(cc1OC)[C@H](c1ccc(Cl)cc1)N(C(=O)N1CCc3cc(OC)c(OC)cc3[C@@H]1c1ccc(Cl)cc1)CC2 (racemic) |  |  |  |

Source: ChEMBL document CHEMBL4477204, “Tetrahydroisoquinoline-Derived Urea and 2,5-Diketopiperazine Derivatives as Selective Antagonists of the Transient Receptor Potential Melastatin 8 (TRPM8) Channel Receptor and Antiprostate Cancer Agents” (J Med Chem, 2016)
